Test results: ChEMBL document CHEMBL5653630, “Activation of the p53-MDM4 regulatory axis defines the anti-tumour response to PRMT5 inhibition through its role in regulating cellular splicing” (Sci Rep, 2018)

Assays:
[1] = test system: U2932; assay: Antiproliferative activity against human U2932 cells assessed as cell growth inhibition incubated for 6 days by celltiter-glo assay; assay type: functional; conditions: U2932, 144 h, time 6 day
How it was run: (§1)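 Cells seeded in 384-well plates at an optimized density and held 24 h. Day 0: treated in duplicate with a 20-point two-fold series (top dose ≤29 μM, ≤0.15% DMSO) and incubated 6 days. CellTiter-Glo luminescence read at Day 0 and Day 6. Four-parameter fit. gIC50 = midpoint of the growth window between DMSO and T0. Curves required ≥1.5 population doublings.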

[2] = test system: RCK8; assay: Antiproliferative activity against human RCK8 cells assessed as cell growth inhibition incubated for 6 days by celltiter-glo assay; assay type: functional; conditions: RCK8, 144 h, time 6 day; how it was run: as §1
[3] = test system: U-2940; assay: Antiproliferative activity against human U-2940 cells assessed as cell growth inhibition incubated for 6 days by celltiter-glo assay; assay type: functional; conditions: U-2940, 144 h, time 6 day; how it was run: as §1
[4] = test system: Rec1; assay: Antiproliferative activity against human REC1 cells assessed as cell growth inhibition incubated for 6 days by celltiter-glo assay; assay type: functional; conditions: Rec1, 144 h, time 6 day; how it was run: as §1
[5] = test system: MDA-MB-453; assay: Antiproliferative activity against human MDA-MB-453 cells assessed as cell growth inhibition incubated for 6 days by celltiter-glo assay; assay type: functional; conditions: MDA-MB-453, 144 h, time 6 day; how it was run: as §1
[6] = test system: SW780; assay: Antiproliferative activity against human SW780 cells assessed as cell growth inhibition incubated for 6 days by celltiter-glo assay; assay type: functional; conditions: SW780, 144 h, time 6 day; how it was run: as §1
[7] = test system: HT-1376; assay: Antiproliferative activity against human HT-1376 cells assessed as cell growth inhibition incubated for 6 days by celltiter-glo assay; assay type: functional; conditions: HT-1376, 144 h, time 6 day
How it was run: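 Cells were seeded in 384-well plates and incubated 24 h, then treated in duplicate with a 20-point, 2-fold dilution series (top dose ≤29 μM, ≤0.15% DMSO) for 6 days. CellTiter-Glo luminescence was read on day 0 and day 6. A 4-parameter fit was used, and curves needed at least 1.5 population doublings. gIC50 is the midpoint of the growth window between DMSO and T0.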

[8] = test system: SUD4; assay: Antiproliferative activity against human SU-DHL-4 cells assessed as cell growth inhibition incubated for 6 days by celltiter-glo assay; assay type: functional; conditions: SU-DHL-4, 144 h, time 6 day; how it was run: as §1
[9] = test system: J82; assay: Antiproliferative activity against human J82 cells assessed as cell growth inhibition incubated for 6 days by celltiter-glo assay; assay type: functional; conditions: J82, 144 h, time 6 day; how it was run: as §1
[10] = test system: SU-DHL-16; assay: Antiproliferative activity against human SU-DHL-16 cells assessed as cell growth inhibition incubated for 6 days by celltiter-glo assay; assay type: functional; conditions: SU-DHL-16, 144 h, time 6 day; how it was run: as §1
[11] = test system: MDA-MB-231; assay: Antiproliferative activity against human MDA-MB-231 cells assessed as cell growth inhibition incubated for 6 days by celltiter-glo assay; assay type: functional; conditions: MDA-MB-231, 144 h, time 6 day; how it was run: as §1
[12] = test system: SU-DHL-5; assay: Antiproliferative activity against human SU-DHL-5 cells assessed as cell growth inhibition incubated for 6 days by celltiter-glo assay; assay type: functional; conditions: SU-DHL-5, 144 h, time 6 day; how it was run: as §1
[13] = test system: 5637; assay: Antiproliferative activity against human 5637 cells assessed as cell growth inhibition incubated for 6 days by celltiter-glo assay; assay type: functional; conditions: Homo sapiens, 5637, 144 h; time 6 day
How it was run: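 Cells seeded in 384-well plates and held 24 h, then treated in duplicate with a 20-point two-fold dilution series (≤29 μM top dose, ≤0.15% DMSO) for 6 days. CellTiter-Glo luminescence read on Day 0 and Day 6. 4-parameter fit; curves QC'd for population doubling ≥1.5. gIC50 = concentration at the midpoint between the DMSO and T0 values.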

[14] = test system: SU-DHL-2; assay: Antiproliferative activity against human SUDHL2 cells assessed as cell growth inhibition incubated for 6 days by celltiter-glo assay; assay type: functional; conditions: SU-DHL-2, 144 h, time 6 day; how it was run: as §1
[15] = test system: Z-138; assay: Antiproliferative activity against human Z138 cells assessed as cell growth inhibition incubated for 6 days by celltiter-glo assay; assay type: functional; conditions: Z-138, 144 h, time 6 day; how it was run: as §1
[16] = Antiproliferative activity against human PER-704 cells assessed as cell growth inhibition incubated for 6 days by celltiter-glo assay; assay type: functional; conditions: PER-704, 144 h, time 6 day; how it was run: as §1
[17] = test system: SU-DHL-8; assay: Antiproliferative activity against human SU-DHL-8 cells assessed as cell growth inhibition incubated for 6 days by celltiter-glo assay; assay type: functional; conditions: SU-DHL-8, 144 h, time 6 day; how it was run: as §1
[18] = test system: WSUDLCL2; assay: Antiproliferative activity against human WSUDLCL2 cells assessed as cell growth inhibition incubated for 6 days by celltiter-glo assay; assay type: functional; conditions: WSUDLCL2, 144 h, time 6 day; how it was run: as §1
[19] = test system: JVM-2; assay: Antiproliferative activity against human JVM-2 cells assessed as cell growth inhibition incubated for 6 days by celltiter-glo assay; assay type: functional; conditions: JVM-2, 144 h, time 6 day; how it was run: as §1
[20] = Antiproliferative activity against human MINO cells assessed as cell growth inhibition incubated for 6 days by celltiter-glo assay; assay type: functional; conditions: 144 h, time 6 day; how it was run: as §1
[21] = test system: UMUC3; assay: Antiproliferative activity against human UMUC3 cells assessed as cell growth inhibition incubated for 6 days by celltiter-glo assay; assay type: functional; conditions: UMUC3, 144 h, time 6 day; how it was run: as §1
[22] = test system: SU-DHL10; assay: Antiproliferative activity against human SU-DHL-10 cells assessed as cell growth inhibition incubated for 6 days by celltiter-glo assay; assay type: functional; conditions: SU-DHL10, 144 h, time 6 day; how it was run: as §1
[23] = test system: MDA-MB-468; assay: Antiproliferative activity against human MDA-MB-468 cells assessed as cell growth inhibition incubated for 6 days by celltiter-glo assay; assay type: functional; conditions: MDA-MB-468, 144 h, time 6 day; how it was run: as §1
[24] = test system: U-87 MG; assay: Antiproliferative activity against human U-87 MG cells assessed as cell growth inhibition incubated for 6 days by celltiter-glo assay; assay type: functional, U-87MG ATCC; conditions: 144 h, time 6 day; how it was run: as §1
[25] = test system: NCI-H526; assay: Antiproliferative activity against human NCI-H526 cells assessed as cell growth inhibition incubated for 6 days by celltiter-glo assay; assay type: functional; conditions: NCI-H526, 144 h, time 6 day; how it was run: as §1
[26] = test system: Pfeiffer; assay: Antiproliferative activity against human Pfeiffer cells assessed as cell growth inhibition incubated for 6 days by celltiter-glo assay; assay type: functional; conditions: 144 h, time 6 day; how it was run: as §1
[27] = test system: LN-229; assay: Antiproliferative activity against human LN-229 cells assessed as cell growth inhibition incubated for 6 days by celltiter-glo assay; assay type: functional; conditions: LN-229, 144 h, time 6 day; how it was run: as §1
[28] = test system: SF-295; assay: Antiproliferative activity against human SF-295 cells assessed as cell growth inhibition incubated for 6 days by celltiter-glo assay; assay type: functional; conditions: SF-295, 144 h, time 6 day; how it was run: as §1
[29] = test system: SF-539; assay: Antiproliferative activity against human SF-539 cells assessed as cell growth inhibition incubated for 6 days by celltiter-glo assay; assay type: functional; conditions: SF-539, 144 h, time 6 day; how it was run: as §1
[30] = Antiproliferative activity against human PER-403 cells assessed as cell growth inhibition incubated for 6 days by celltiter-glo assay; assay type: functional; conditions: PER-403, 144 h, time 6 day; how it was run: as §1
[31] = test system: SU-DHL-6; assay: Antiproliferative activity against human SU-DHL-6 cells assessed as cell growth inhibition incubated for 6 days by celltiter-glo assay; assay type: functional; conditions: SU-DHL-6, 144 h, time 6 day; how it was run: as §1
[32] = test system: T-24; assay: Antiproliferative activity against human T24 cells assessed as cell growth inhibition incubated for 6 days by celltiter-glo assay; assay type: functional; conditions: T-24, 144 h, time 6 day; how it was run: as §1
[33] = test system: LP-1; assay: Antiproliferative activity against human LP-1 cells assessed as cell growth inhibition incubated for 6 days by celltiter-glo assay; assay type: functional; conditions: LP-1, 144 h, time 6 day; how it was run: as §1

GI50 [5] | GI50 [6] | GI50 [7] | GI50 [10] | GI50 [11] | GI50 [12] | GI50 [14] | GI50 [17] | SMILES | GI50 [1] | GI50 [2] | GI50 [3] | GI50 [4] | GI50 [8] | GI50 [9] | GI50 [13] | GI50 [15] | GI50 [16] | GI50 [18] | GI50 [19] | GI50 [20] | further results
29 nM | 290 nM | 17600 nM | 99 nM | 544 nM | 28 nM | 28 nM | 53 nM | CC(=O)N1CCC(Nc2cc(C(=O)NC[C@H](O)CN3CCc4ccccc4C3)ncn2)CC1 [PEMRAMETOSTAT] | 53 nM | 529 nM | 10200 nM | 2110 nM | 492 nM | 29300 nM | 69 nM | 4 nM | 658 nM | 82 nM | 9 nM | 130 nM | GI50 [21]: 29300 nM; GI50 [22]: 54 nM; GI50 [23]: 57 nM; GI50 [24]: 40 nM; GI50 [25]: 275 nM; GI50 [26]: 421 nM; GI50 [27]: 254 nM; GI50 [28]: 24700 nM; GI50 [29]: 61 nM; GI50 [30]: 38 nM; GI50 [31]: 4 nM; GI50 [32]: 765 nM; GI50 [33]: 1940 nM
343 nM | 451 nM | 13100 nM | 124 nM | 2930 nM | 132 nM | 86 nM | 1220 nM | O=C(NC[C@H](O)CN1CCc2ccccc2C1)c1ccnc(NC2CCC2)c1 | 336 nM | 2110 nM | 2350 nM | 1990 nM | 571 nM | 20900 nM | 143 nM | 14 nM | 375 nM | 651 nM | 172 nM | 536 nM | GI50 [21]: 19200 nM; GI50 [22]: 495 nM; GI50 [23]: 585 nM; GI50 [24]: 127 nM; GI50 [25]: 138 nM; GI50 [26]: 352 nM; GI50 [27]: 1150 nM; GI50 [28]: 9840 nM; GI50 [29]: 75 nM; GI50 [30]: 29 nM; GI50 [31]: 13 nM; GI50 [32]: 650 nM; GI50 [33]: 975 nM
